PHOSPHO1 block = PHOSPHO1 (human) inhibition. recombinant PHOSPHO1, absorbance phosphatase assay. inhibition, % at 13.3 µM. actives 1.1% (n = 290,000); in the data active = inhibition above about 60%
Target sequence (Q8TCT1 whole entry, looked up): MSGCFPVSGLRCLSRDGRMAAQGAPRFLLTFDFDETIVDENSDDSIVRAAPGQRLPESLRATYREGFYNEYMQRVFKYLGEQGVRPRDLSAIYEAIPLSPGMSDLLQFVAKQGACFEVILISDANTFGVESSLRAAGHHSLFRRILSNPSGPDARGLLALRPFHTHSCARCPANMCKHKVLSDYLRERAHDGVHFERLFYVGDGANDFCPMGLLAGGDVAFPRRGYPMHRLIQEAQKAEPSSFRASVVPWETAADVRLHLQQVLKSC
proCasp7 act = counter-screen for procaspase-3 activators: activators of human procaspase-7; recombinant procaspase-7, Ac-DEVD-pNA absorbance 405 nm; D23A/D198A/D206A triple mutant, cannot self-cleave; scale: DMSO 0, 5 µM enzyme 100; activation, % at 8.5 µM; actives 0.093% (n = 330,000); AID 463210;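 active = percent activation above the screen-wide mean plus 3 SD, cut at about 25% in these data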
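Replicates: singlicate. Assay system: Procaspase-7 triple mutant (PC-7 D3A). Signal: 405 nm absorbance of p-nitroaniline. Times: 1 h preincubation, 2 h reaction. Buffer or medium: Zinc-free HEPES pH 7.4 with 300 mM NaCl, 0.01% Triton X-100. Also added: DEVD-pNA substrate. Benchmarks: DMSO wells as 0%, DMSO with 5 µM added PC-7 as 100%.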
UBC13 inh = inhibitors of human UBC13 polyubiquitin chain formation. P61088. TR-FRET. inhibition, % at 20 µM. actives 0.47% (n = 330,000). AID 485273; in the data active = inhibition above about 45%, passing the limit was not always enough
Target sequence (P61088 whole entry, looked up): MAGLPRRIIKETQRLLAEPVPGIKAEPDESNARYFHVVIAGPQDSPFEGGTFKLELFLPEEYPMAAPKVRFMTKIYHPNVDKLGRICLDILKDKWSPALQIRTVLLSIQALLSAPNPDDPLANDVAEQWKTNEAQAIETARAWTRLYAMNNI
IDE act = IDE (human) activation, cell-based; AID 493087; activation, % at 5.96 µM; HEK cells, FAbeta-B cleavage, fluorescence polarization; 0% vehicle, 100% cell-free pure enzyme wells; actives 0.073% (n = 340,000); P14735;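 active = activation above the mean of all tested compounds plus 3 SD, set per screening campaign, cut at about 17% in these data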
IDE cell inh = inhibits human insulin-degrading enzyme in HEK cells. FAbetaB cleavage, fluorescence polarization. inhibition, % at 5.59 µM. actives 0.41% (n = 320,000);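 active = percent inhibition above the average of all tested compounds plus 3 SD, set per screening campaign, cut at about 16% in these data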;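 also: IDE supplied by intact live HEK cells; FP after avidin binding of uncleaved biotin substrate so inhibition keeps polarization high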
procasp3 activ = procaspase-3 (human) activation; actives 0.11% (n = 330,000); AID 463141; activation, % at 8.5 µM; recombinant procaspase-3 D3A, Ac-DEVD-pNA absorbance 405 nm; P42574;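 active = activation above the mean of all tested compounds plus 3 SD, cut at about 21% in these data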
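System: Procaspase-3 D3A mutant. Medium: Zinc-free 300 mM NaCl, 50 mM HEPES, 0.01% Triton X-100. Schedule: 1 h preincubation plus 2 h reaction at 25 °C. Measured by: 405 nm absorbance of p-nitroaniline, reads at 0 and 120 min. Read-out: percent activation relative to control range.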
Of the large screens only hits and unclear results are named; the others gave an inactive call. This is a sample that favours compounds with a hit; in the whole collection about 1.9% have one here.

CN1Cc2c(N3CCOCC3)nc(SCc3ccccc3)c(C#N)c2CC1(C)C	PHOSPHO1 block 80
CCC(C(=O)NCc1ccccn1)n1c2ccccc2c2nc(=O)cc(C)n21 (stereo unspecified)	none
CCOC(=O)c1ccc(N=C2SC(C(=O)NC)CC(=O)N2Cc2ccc(F)cc2)cc1 (stereo unspecified)	none
COc1cc(C)c(CN2CCN(CC(=O)Nc3ccccc3C(=O)NC3CC3)CC2)cc1OC	none (no result: PHOSPHO1 block)
CC(C)[N+](C)(C)CC(O)CN(c1ccccc1)c1ccccc1 (stereo unspecified)	PHOSPHO1 block 85.1
CC(=O)N1CC[n+]2c(-c3ccc(Cl)cc3Cl)csc21	IDE cell inh 17
CC1=C([N+](=O)[O-])C(c2ccccc2Cl)NC(=O)N1C (stereo unspecified)	PHOSPHO1 block 60
CC1CCC2(CC1)NC(=O)N(CC(=O)N1CCN(c3ccccc3)CC1)C2=O (stereo unspecified)	none (no result: PHOSPHO1 block)
CC(C)(C)n1nc2c(c1NC(=O)c1cccc(Cl)c1)CS(=O)(=O)C2	PHOSPHO1 block 65
CCC(C)[C@H]1CN=C(N)N1CCCc1cc(OC)c(OC)c(OC)c1 (stereo partly specified)	none
CN(CC(=O)N1CCN(Cc2ccccc2)CC1)C(=O)Cc1cccc2ccccc12	none (no result: PHOSPHO1 block)
CC[C@H](C)C(N)c1cn([C@@H](CC(N)=O)C(=O)N2CCNCC2)nn1 (stereo partly specified)	none (no result: PHOSPHO1 block)
COc1ccc(C(=O)c2coc(-c3ccccc3C(=O)O)c2C(=O)O)cc1	none
O=C(CSc1nnc(Nc2ccccc2F)s1)NCc1ccco1	PHOSPHO1 block 87 (no result: proCasp7 act, UBC13 inh, IDE cell inh, procasp3 activ)
CC(C)OC(=O)c1cc(=O)[nH]c2ccccc12	none
CCN1C(=O)/C(=C\N2CCN(C(=O)c3ccco3)CC2)SC1=S	none
COc1ccc(/C=C/C(=O)NC(=S)Nc2ccc(C(=O)O)cc2)cc1	PHOSPHO1 block 67 (no result: UBC13 inh)
O=C(c1ncn[nH]1)N1CCN(c2nc(-c3ccccc3)cs2)CC1	PHOSPHO1 block 99
CC(=NNC(=O)c1ccncc1)c1cc(Cl)ccc1Cl	none (no result: PHOSPHO1 block, proCasp7 act, UBC13 inh, IDE cell inh, procasp3 activ)
Cc1cccc(C)c1NC1=NC(=S)N(c2ccccc2)C12CCOC(C)(C)C2 (stereo unspecified)	none
CCOC(=O)NC(Nc1sc2c(c1C(N)=O)CCCC2)(C(=O)OCC)C(F)(F)F (stereo unspecified)	PHOSPHO1 block 73
c1ccc(CCc2nn3c(C4COc5ccccc5O4)nnc3s2)cc1 (stereo unspecified)	none
CC1CCC(C(C)C)C(OC(=O)Cn2c(-c3ccccc3)[n+](C)c3ccccc32)C1 (stereo unspecified)	none
O=C(O)c1ccccc1NC(=O)C1CCN(S(=O)(=O)c2cccc3nsnc23)CC1	IDE act 32
CC(C)(C)NCC(=O)N/N=C/c1ccc(OCc2ccccc2)cc1	IDE cell inh 16
CCCCN(C)C(=S)Nc1ccsc1C(=O)OC	none
Fc1ccc(NC(=S)NN=C2CCCCCC2)cc1	PHOSPHO1 block 100
Cc1ccc(C(=O)c2coc3c2C(=O)C(=O)c2ccccc2-3)cc1	PHOSPHO1 block 85
Cc1ccc(CNC(=O)C2CCC(=O)N(CCCN3CCOCC3)C2)cc1 (stereo unspecified)	none
O=Cc1c(NCCN2CCCC2)c2ccccc2[nH]c1=O	none
CCCC(C)C(=O)Nc1nc(C)c(-c2csc(Nc3cc(OC)ccc3OC)n2)s1 (stereo unspecified)	PHOSPHO1 block 77
Cc1cc(C(=O)CSc2nnc(-c3ccc(F)cc3)o2)c(C)n1CC1CCCO1 (stereo unspecified)	PHOSPHO1 block 100
O=c1nc2s/c(=C\c3ccc(-c4ccccc4[N+](=O)[O-])o3)c(=O)n2nc1-c1ccccc1	PHOSPHO1 block 74 (no result: proCasp7 act, UBC13 inh, IDE cell inh, procasp3 activ)
COc1ccc(CC(=O)NCC2CCCN(Cc3cccc(SC)c3)C2)cc1 (stereo unspecified)	PHOSPHO1 block 61
Cc1ccc(-c2nnn(CC(=O)NC3CCCc4ccccc43)n2)cc1 (stereo unspecified)	PHOSPHO1 block 62
O=C(CC1C(=O)NCCN1C(=O)c1ccccc1)Nc1cc(Cl)ccc1Cl (stereo unspecified)	none
CN(CC(=O)Nc1cccc(F)c1)C(=O)CN1C(=O)C2CC=CCC2C1=O (stereo unspecified)	none (no result: PHOSPHO1 block)
CC(Sc1ccc(S(=O)(=O)N(C)C)cn1)C(=O)NC1CCCC1 (stereo unspecified)	none (no result: PHOSPHO1 block)
COc1cc(CNc2ccccc2SC)ccc1O	PHOSPHO1 block 72.1
Fc1ccc(-n2c(-c3ccc4ccccc4n3)n[nH]c2=S)cc1	PHOSPHO1 block 60
CC1CCCN(C(=O)Cn2nnc(-c3ccccc3F)n2)C1 (stereo unspecified)	none
CCC(C)(C)n1nnnc1C(c1ccc(O)c(OC)c1)N1CCN(c2nc3ccccc3s2)CC1 (stereo unspecified)	PHOSPHO1 block 68
CCOc1ccc(CCNC(=O)COC(=O)c2sccc2C)cc1OCC	none (no result: PHOSPHO1 block)
CCN1C[C@@H]2[C@@H]3C(=O)N(C)C(=O)[C@@H]3[C@](C)(C1=O)N2C(=O)c1ccc(Cl)c(Cl)c1	none (no result: PHOSPHO1 block, proCasp7 act, UBC13 inh, IDE cell inh, procasp3 activ)
CCOc1ccccc1NC(=O)C1CCN(c2ccc(S(=O)(=O)N3CCCC3)cc2)CC1	PHOSPHO1 block 78.5
COCCCNC(=O)c1cccn2c(=O)c3cc4ccccc4cc3nc12	PHOSPHO1 block 95
COc1ccc(N=c2ssnc2Cl)cc1	PHOSPHO1 block 77
Cc1ccc(C(=O)OCc2cc(=O)n3c(C)csc3n2)s1	none (no result: PHOSPHO1 block)
Cc1cc(S(=O)(=O)N2CCCC(N(C)CCc3ccccn3)C2)c(C)s1 (stereo unspecified)	PHOSPHO1 block 75
N#CCCn1c(=S)[nH]c2ccccc21	PHOSPHO1 block 88
O=C(NNCc1ccc(O)cc1)c1ccccc1Cl	none
CCNC(=S)NNC(=O)c1cccnc1	none
O=C(NC1CCCCC1)c1sc(=S)n2c1[nH]c(=O)c1ccccc12	PHOSPHO1 block 76
O=c1ccn([C@@H]2O[C@H](CNCc3ccc(-n4cccn4)cc3)[C@@H](O)[C@H]2O)c(=O)[nH]1	none (no result: PHOSPHO1 block, proCasp7 act, UBC13 inh, IDE cell inh, procasp3 activ)
COc1ccc(OC)c(NC(=O)CSc2ncccn2)c1	PHOSPHO1 block 76
S=c1[nH]nc(-c2ccccc2)n1C1C=CCCC1 (stereo unspecified)	PHOSPHO1 block 92
COc1ccc(CC(=O)Nc2cc(S(=O)(=O)N3CCCC3)ccc2Cl)c(OC)c1	none (no result: PHOSPHO1 block)
O=C(C[C@@H]1C/C=C\C[C@H](Cc2ccc(F)cc2)C(=O)OCCNC1=O)NCCO	none (no result: PHOSPHO1 block)
O=C(Oc1ccccc1)n1c(=S)oc2ccccc21	none
COc1ccc(Cl)cc1-c1n[nH]c(=S)n1C1CCCCC1	PHOSPHO1 block 97
O=C(/C=C/c1ccccc1)NC(=S)NNC(=O)Cc1cccs1	none
CCN1CCN(C(=S)c2ccc(Cl)cc2)CC1	PHOSPHO1 block 94
Cc1c(C)c2ccc(OCC(=O)N[C@@H](Cc3ccccc3)C(=O)O)cc2oc1=O	none (no result: UBC13 inh)
CCCC(=O)Nc1nc(C)c(-c2csc(Nc3cc(OC)ccc3OC)n2)s1	PHOSPHO1 block 89

Compound activity (PubChem)
